Experiments:
Beta-secretase 1 [1] = target: T1, Beta-secretase 1 (Homo sapiens, UniProt P56817); experiment: Inhibition of human recombinant BACE1 using fluorescent peptide substrate at 10 ug/ml after 5 mins
Method in brief: (§1)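 FRET assay using a peptide substrate carrying a fluorophore and quencher on either side of a β-secretase cleavage site. Recombinant human BACE-1 was diluted in 0.1 M sodium acetate (pH 4.0) and added to the samples, then shaken 5 min. Fluorogenic Peptide Substrate IV in the same buffer was added and shaken 5 min. Read-out: ex 320 nm/em 405 nm; activity taken as ΔF/min relative to standard.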

Beta-secretase 1 [2] = target: T1, Beta-secretase 1; experiment: Inhibition of human recombinant BACE1 using fluorescent peptide substrate after 5 mins; method in brief: as §1

T1 sequence (P56817 whole entry): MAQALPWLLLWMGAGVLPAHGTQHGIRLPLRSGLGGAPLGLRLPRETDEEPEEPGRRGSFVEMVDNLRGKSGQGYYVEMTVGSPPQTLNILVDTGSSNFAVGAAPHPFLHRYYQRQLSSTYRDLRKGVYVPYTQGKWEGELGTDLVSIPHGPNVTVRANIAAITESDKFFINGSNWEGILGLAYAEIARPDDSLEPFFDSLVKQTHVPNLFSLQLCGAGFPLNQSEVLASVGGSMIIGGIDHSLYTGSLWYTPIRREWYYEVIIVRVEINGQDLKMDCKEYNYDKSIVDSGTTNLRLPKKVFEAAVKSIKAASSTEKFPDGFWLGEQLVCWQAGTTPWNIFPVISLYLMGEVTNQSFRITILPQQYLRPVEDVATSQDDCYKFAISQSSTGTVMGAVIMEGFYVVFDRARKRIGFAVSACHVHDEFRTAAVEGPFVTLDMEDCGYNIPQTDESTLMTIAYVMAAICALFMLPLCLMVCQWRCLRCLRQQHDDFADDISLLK

Row | Structure (SMILES) | inhibition (Beta-secretase 1 [1]) [%] | IC50 (Beta-secretase 1 [2]) [µM]
1 | CC(C)CNC(=O)[C@H](C)C[C@H](O)[C@H](CC(C)C)NC(=O)[C@H](Cc1ccc([N+](=O)[O-])cc1)NC(=O)c1ccc([N+](=O)[O-])cc1 | 10.5 | 2.64
2 | CC(C)CNC(=O)[C@H](C)C[C@H](O)[C@H](CC(C)C)NC(=O)[C@H](Cc1ccccc1)NC(=O)c1cccc(Cl)c1 | 16.9 | 
3 | CC[C@H](C)[C@H](NC(=O)OC(C)(C)C)C(=O)N[C@@H](Cc1ccccc1)C(=O)N[C@@H](CC(C)C)[C@@H](O)C[C@@H](C)C(=O)NCC(C)C | -0.71 | 
4 | CC(C)CNC(=O)[C@H](C)C[C@H](O)[C@H](CC(C)C)NC(=O)[C@H](Cc1ccc([N+](=O)[O-])cc1)NC(=O)c1ccc2c(c1)OCO2 | 40.3 | 
5 | COc1ccc(C(=O)N[C@@H](Cc2ccc([N+](=O)[O-])cc2)C(=O)N[C@@H](CC(C)C)[C@@H](O)C[C@@H](C)C(=O)NCC(C)C)cc1OC | 18.3 | 3.81
6 | CC(C)CNC(=O)[C@H](C)C[C@H](O)[C@H](CC(C)C)NC(=O)[C@H](Cc1ccccc1)NC(=O)/C=C/c1ccc(C(F)(F)F)cc1 | 59.7 | 19.5
7 | CC(C)CNC(=O)[C@H](C)C[C@H](O)[C@H](CC(C)C)NC(=O)[C@H](Cc1ccccc1)NC(=O)c1cccc2ccccc12 | -0.1 | 4.67
8 | CC(C)[C@H](NC(=O)OC(C)(C)C)C(=O)N[C@@H](Cc1ccccc1)C(=O)N[C@@H](C(C)C)[C@@H](O)C[C@@H](C)C(=O)NCc1ccccc1 | -1.56 | 
9 | CC(C)CNC(=O)[C@H](C)C[C@H](O)[C@H](CC(C)C)NC(=O)[C@H](Cc1ccccc1)NC(=O)[C@@H](NC(=O)OC(C)(C)C)C(C)C | -2.37 | 
10 | CC[C@H](C)[C@H](NC(=O)OC(C)(C)C)C(=O)N[C@@H](Cc1ccccc1)C(=O)N[C@@H](C(C)C)[C@@H](O)C[C@@H](C)C(=O)NCc1ccccc1 | -2.46 | 
11 | CC(C)CNC(=O)[C@H](C)C[C@H](O)[C@H](CC(C)C)NC(=O)[C@H](Cc1ccc([N+](=O)[O-])cc1)NC(=O)c1cc([N+](=O)[O-])cc([N+](=O)[O-])c1 | 7.61 | 
12 | CC(C)[C@H](NC(=O)[C@H](CO)NC(=O)OC(C)(C)C)[C@@H](O)C[C@@H](C)C(=O)NCc1ccccc1 | 50.5 | 
13 | COc1ccc(CC(=O)N[C@@H](CO)C(=O)N[C@@H](CC(C)C)[C@@H](O)C[C@@H](C)C(=O)NCc2ccccc2)cc1 | 25.1 | 
14 | CC(C)CNC(=O)[C@H](C)C[C@H](O)[C@H](CC(C)C)NC(=O)[C@H](Cc1ccccc1)NC(=O)/C=C/c1ccccc1 | 22.8 | 
15 | CC(C)CNC(=O)[C@H](C)C[C@H](O)[C@H](CC(C)C)NC(=O)[C@H](Cc1ccccc1)NC(=O)[C@H](CC(C)C)NC(=O)OC(C)(C)C | 54.6 | 2.31
16 | CC(C)C[C@H](NC(=O)OC(C)(C)C)C(=O)N[C@@H](Cc1ccccc1)C(=O)N[C@@H](CC(C)C)[C@@H](O)C[C@@H](C)C(=O)NCc1ccccc1 | 0.91 | 
17 | CC(C)CNC(=O)[C@H](C)C[C@H](O)[C@H](CC(C)C)NC(=O)[C@H](Cc1ccc([N+](=O)[O-])cc1)NC(=O)c1cccc2ccccc12 | -4.43 | 
18 | CC(C)CNC(=O)[C@H](C)C[C@H](O)[C@@H](NC(=O)[C@H](Cc1ccccc1)NC(=O)OC(C)(C)C)C(C)C | 25.8 | 
19 | CC(C)[C@H](NC(=O)[C@H](Cc1ccccc1)NC(=O)OC(C)(C)C)[C@@H](O)C[C@@H](C)C(=O)NCc1ccccc1 | 23 | 
20 | CC(C)CNC(=O)[C@H](C)C[C@H](O)[C@H](CC(C)C)NC(=O)[C@H](Cc1ccccc1)NC(=O)c1ccccc1 | 11.2 | 6.93
21 | CC(C)C[C@H](NC(=O)[C@H](CO)NC(=O)/C=C/c1ccc(C(F)(F)F)cc1)[C@@H](O)C[C@@H](C)C(=O)NCc1ccccc1 | 16.4 | 

Other lines, results leading:

Row | inhibition (Beta-secretase 1 [1]) [%] | IC50 (Beta-secretase 1 [2]) [µM] | Structure (SMILES)
22 | 0.91 |  | CC(C)CNC(=O)[C@H](C)C[C@H](O)[C@H](CC(C)C)NC(=O)[C@H](Cc1ccccc1)NC(=O)c1cc([N+](=O)[O-])cc([N+](=O)[O-])c1
23 | 37.2 |  | CC(C)CNC(=O)[C@H](C)C[C@H](O)[C@H](CC(C)C)NC(=O)[C@H](Cc1ccc([N+](=O)[O-])cc1)NC(=O)/C=C/c1ccccc1
24 | 20.3 |  | CC(C)CNC(=O)[C@H](C)C[C@H](O)[C@H](CC(C)C)NC(=O)[C@H](Cc1ccccc1)NC(=O)c1ccc(Cl)cc1Cl
25 | 0.13 | 3.79 | CC(C)CNC(=O)[C@H](C)C[C@H](O)[C@H](CC(C)C)NC(=O)[C@H](Cc1ccc([N+](=O)[O-])cc1)NC(=O)/C=C/c1ccc(C(F)(F)F)cc1
26 | 25.7 |  | CC(C)CNC(=O)[C@H](C)C[C@H](O)[C@H](CC(C)C)NC(=O)[C@H](Cc1ccc([N+](=O)[O-])cc1)NC(=O)c1cccc(Cl)c1
27 | 30.1 |  | CC(C)CNC(=O)[C@H](C)C[C@H](O)[C@@H](NC(=O)[C@H](Cc1ccc([N+](=O)[O-])cc1)NC(=O)OC(C)(C)C)C(C)C
28 | 16.2 | 8.07 | CC(C)CNC(=O)[C@H](C)C[C@H](O)[C@H](CC(C)C)NC(=O)[C@H](Cc1ccccc1)NC(=O)c1ccc2c(c1)OCO2
29 | 14.7 |  | COc1ccc(C(=O)N[C@@H](Cc2ccccc2)C(=O)N[C@@H](CC(C)C)[C@@H](O)C[C@@H](C)C(=O)NCC(C)C)cc1OC
30 | 22.2 | 4.24 | CC(C)CNC(=O)[C@H](C)C[C@H](O)[C@H](CC(C)C)NC(=O)[C@H](Cc1ccc([N+](=O)[O-])cc1)NC(=O)c1ccc(Cl)cc1Cl
31 | 1.47 | 15.7 | CC(C)CNC(=O)[C@H](C)C[C@H](O)[C@H](CC(C)C)NC(=O)[C@H](Cc1ccccc1)NC(=O)c1ccc([N+](=O)[O-])cc1

From ChEMBL document CHEMBL1157871, “Synthesis and preliminary evaluation of peptidomimetic inhibitors of human beta-secretase” (Eur J Med Chem, 2010)
